Measurements taken from ChEMBL document CHEMBL1142519, “Synthesis and antiprotozoal activity of cationic 2-phenylbenzofurans” (J Med Chem, 2008).
Calls of active or inactive are those of the source. The rule behind the calls is not given here.

What was measured:
[1] = tested on: Trypanosoma brucei rhodesiense; experiment: Antitrypanosomal activity against Trypanosoma brucei rhodesiense STIB 900 infected acute mouse model assessed as survival time at 5 mg/kg, ip administered daily for 4 days; format: functional; settings: route intraperitoneal
How it was run: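 STIB900 acute mouse model of T. b. rhodesiense infection, with intraperitoneal dosing. Read-out is the average days of survival of treated mice. Cures are counted as mice that survive and stay parasite-free for 60 days.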

[2] = tested on: L6; experiment: Cytotoxicity against rat L6 cells; format: cell-based
How it was run: (§1)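 IC50 values in µM, each the average of duplicate determinations. Parasites were T. b. rhodesiense STIB900 and axenic amastigotes of L. donovani MHOM/SD/62/1S-CL2D. Cytotoxicity was run on rat L6 myoblast cells.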

[3] = tested on: Trypanosoma brucei rhodesiense; experiment: Antitrypanosomal activity against Trypanosoma brucei rhodesiense STIB 900 bloodstream trypomastigotes; format: functional, organism-based; how it was run: as §1
[4] = Selectivity index, ratio of IC50 for rat L6 cells to IC50 for Trypanosoma brucei rhodesiense STIB 900; format: toxicity, cell-based; settings: read-out: Ratio IC50
How it was run: (§2)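 Ratio of the L6 rat myoblast cytotoxicity IC50 to the IC50 against the parasite named in the line. Each IC50 is the average of duplicate determinations.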

[5] = tested on: Plasmodium falciparum; experiment: Antiplasmodial activity against chloroquine-resistant Plasmodium falciparum K1; format: functional, organism-based
How it was run: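 In vitro IC50 against chloroquine-resistant P. falciparum K1, reported as the average of duplicate determinations.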

[6] = Selectivity index, ratio of IC50 for rat L6 cells to IC50 for chloroquine-resistant Plasmodium falciparum K1; format: toxicity, cell-based; settings: read-out: Ratio IC50; how it was run: as §2
[7] = tested on: Leishmania donovani; experiment: Antileishmanial activity against Leishmania donovani MHOM/SD/62/1S-CL2D axenic amastigotes; format: functional, organism-based; how it was run: as §1
[8] = Selectivity index, ratio of IC50 for rat L6 cells to IC50 for Leishmania donovani MHOM/SD/62/1S-CL2D; format: toxicity, cell-based; settings: read-out: Ratio IC50; how it was run: as §2
[9] = tested on: Trypanosoma brucei rhodesiense; experiment: Antitrypanosomal activity against Trypanosoma brucei rhodesiense STIB 900 infected acute mouse model assessed as cured mouse at 5 mg/kg, ip daily for 4 days; format: functional, organism-based; set-up: dose 5 mg/kg
How it was run: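 STIB900 acute mouse model of trypanosomiasis with intraperitoneal dosing. The regimens were daily for 4 days at 20, 5 or 1 mg/kg, or a single 10 mg/kg dose. A cure is a mouse that survives and is parasite-free for 60 days. Average days of survival are also recorded.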

COc1ccc(C(=N)N)cc1-c1cc2cc(C(=N)N)ccc2o1
Survival [1]: >57 days | IC50 [2]: 179000 nM | IC50 [3]: 2 nM | selectivity ratio [4]: 89500 | IC50 [5]: 40 nM | selectivity ratio [6]: 4480 | IC50 [7]: 5700 nM | selectivity ratio [8]: 31

COc1cc(C(=N)NC(C)C)cc2cc(-c3ccc(C(=N)NC(C)C)cc3)oc12
IC50 [2]: > 190000 nM | IC50 [3]: 90 nM | selectivity ratio [4]: > 2110 | IC50 [5]: 48 nM | selectivity ratio [6]: > 3960 | IC50 [7]: 15000 nM | selectivity ratio [8]: > 12

COc1ccc(C(=N)NC(C)C)cc1-c1cc2cc(C(=N)NC(C)C)ccc2o1
IC50 [2]: > 179000 nM | IC50 [3]: 155 nM | selectivity ratio [4]: > 1160 | IC50 [5]: 250 nM | selectivity ratio [6]: > 716 | IC50 [7]: 25000 nM | selectivity ratio [8]: > 7

COc1cc(C2=NCCN2)ccc1-c1cc2cc(C3=NCCN3)ccc2o1
IC50 [2]: 7400 nM | IC50 [3]: 247 nM | selectivity ratio [4]: 30 | IC50 [5]: 31 nM | selectivity ratio [6]: 239 | IC50 [7]: 60000 nM | selectivity ratio [8]: 0.1

COc1cc(C(=N)N)ccc1-c1cc2ccc(C(=N)N)cc2o1
Survival [1]: >34.5 days | IC50 [2]: 108000 nM | IC50 [3]: 3 nM | selectivity ratio [4]: 36000 | IC50 [5]: 20 nM | selectivity ratio [6]: 5400 | IC50 [7]: 3700 nM | selectivity ratio [8]: 29

N=C(N)c1ccc(OCCCCCOc2ccc(C(=N)N)cc2)cc1 [PENTAMIDINE]
Survival [1]: >45 days | IC50 [7]: 1800 nM

CC(C)NC(=N)c1ccc(-c2cc3ccc(C(=N)NC(C)C)cc3o2)cc1
Survival [1]: >38.5 days | IC50 [2]: > 199000 nM | IC50 [3]: 148 nM | selectivity ratio [4]: > 1340 | IC50 [5]: 15 nM | selectivity ratio [6]: > 13300 | IC50 [7]: 12000 nM | selectivity ratio [8]: > 17

c1ccc2[nH]c(-c3ccc(-c4cc5cc(-c6nc7ccccc7[nH]6)ccc5o4)cc3)nc2c1
Survival [1]: 5.5 days | IC50 [2]: 6700 nM | IC50 [3]: 249 nM | selectivity ratio [4]: 27 | IC50 [5]: 31 nM | selectivity ratio [6]: 216 | IC50 [7]: > 100000 nM | selectivity ratio [8]: 0.1 | Activity [9]: inactive

c1cc(-c2cc3ccc(C4=NCCN4)cc3o2)ccc1C1=NCCN1
IC50 [2]: 4500 nM | IC50 [3]: 319 nM | selectivity ratio [4]: 14 | IC50 [5]: 109 nM | selectivity ratio [6]: 41 | IC50 [7]: > 50000 nM | selectivity ratio [8]: < 0.1

N=C(N)c1ccc(O)c(-c2cc3ccc(C(=N)N)cc3o2)c1
Survival [1]: >36 days | IC50 [2]: 164000 nM | IC50 [3]: 29 nM | selectivity ratio [4]: 5660 | IC50 [5]: 378 nM | selectivity ratio [6]: 434 | IC50 [7]: 41000 nM | selectivity ratio [8]: 4

Oc1cc(C2=NCCN2)ccc1-c1cc2ccc(C3=NCCN3)cc2o1
Survival [1]: 23 days | IC50 [2]: > 193000 nM | IC50 [3]: 11 nM | selectivity ratio [4]: > 17500 | IC50 [5]: 98 nM | selectivity ratio [6]: > 1970 | IC50 [7]: 13000 nM | selectivity ratio [8]: > 15 | Activity [9]: inactive

c1c[nH]c(-c2ccc(-c3cc4cc(-c5ncc[nH]5)ccc4o3)cc2)n1
IC50 [2]: 3300 nM | IC50 [3]: 606 nM | selectivity ratio [4]: 5 | IC50 [5]: 33 nM | selectivity ratio [6]: 100 | IC50 [7]: > 100000 nM | selectivity ratio [8]: < 0.03

CC(C)NC(=N)c1cccc(-c2cc3cc(C(=N)NC(C)C)ccc3o2)c1
IC50 [2]: > 199000 nM | IC50 [3]: 473 nM | selectivity ratio [4]: > 421 | IC50 [5]: 331 nM | selectivity ratio [6]: > 601 | IC50 [7]: 13000 nM | selectivity ratio [8]: > 15

COc1cc(C2=NCCN2)ccc1-c1cc2ccc(C3=NCCN3)cc2o1
Survival [1]: 7 days | IC50 [2]: 4400 nM | IC50 [3]: 49 nM | selectivity ratio [4]: 90 | IC50 [5]: 77 nM | selectivity ratio [6]: 57 | IC50 [7]: > 100000 nM | selectivity ratio [8]: < 0.04 | Activity [9]: inactive

COc1cc(C(=N)N)ccc1-c1cc2cc(C(=N)N)ccc2o1
Survival [1]: >47 days | IC50 [2]: 157000 nM | IC50 [3]: 3 nM | selectivity ratio [4]: 52300 | IC50 [5]: 3 nM | selectivity ratio [6]: 52300 | IC50 [7]: 2000 nM | selectivity ratio [8]: 80

CC(C)NC(=N)c1ccc(O)c(-c2cc3ccc(C(=N)NC(C)C)cc3o2)c1
IC50 [2]: > 187000 nM | IC50 [3]: 5100 nM | selectivity ratio [4]: > 37 | IC50 [5]: 636 nM | selectivity ratio [6]: > 294 | IC50 [7]: > 100000 nM
